# Bioassay records (PubChem BioAssay)
# A selection: hits, their analogues and other compounds. The true share with any hit is near 2.6%.
# Rad51 HR inh: Rad51 (human) homologous recombination inhibition; hRad51 DNA strand exchange, fluorescence dequenching; inhibition, % at 10 µM; AID 1385; actives 0.085% (n = 200,000); Q06609;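 active = inhibition above 40% at the single screening dose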;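 also: 0% = DMSO control wells and 100% = blanks with heterologous ssDNA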
# Target sequence (Q06609 whole entry, looked up): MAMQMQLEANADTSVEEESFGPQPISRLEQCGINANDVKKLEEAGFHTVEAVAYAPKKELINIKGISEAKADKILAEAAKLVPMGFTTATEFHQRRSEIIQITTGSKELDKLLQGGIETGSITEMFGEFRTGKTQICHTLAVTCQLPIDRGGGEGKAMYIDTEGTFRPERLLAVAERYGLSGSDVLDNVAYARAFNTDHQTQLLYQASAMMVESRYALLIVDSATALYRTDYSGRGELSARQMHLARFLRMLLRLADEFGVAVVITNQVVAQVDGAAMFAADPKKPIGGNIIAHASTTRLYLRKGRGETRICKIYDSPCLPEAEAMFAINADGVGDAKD
#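 Test system: preformed human Rad51 ssDNA filaments. Compound dosing: single dose, 10 µM final compound. Incubation: filaments 15 min 37 °C, then compound 30 min. Technique: FRET fluorescence dequenching, excitation 485 nm, emission 520 nm. Read-out basis: percent inhibition from fluorescence, normalised to plate control and blank means. Benchmarks: plate controls and plate blanks.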
# KCC2 mod: modulators of human KCC2 chloride dependent transport | KCC2 cells, thallium flux FluoZin-2 fluorescence | actives 2.2% (n = 190,000) | B-score of Tl+ flux slope (higher = more flux/activation; lower = inhibition) at 10 µM;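 active = thallium flux slope and its plate-corrected score both differing from the plate sample mean at a set confidence after two filtering rounds, in either direction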;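 also: slope of fluorescence scaled to starting intensity during 10 to 20 s after thallium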
# CHT inh: human CHT choline transport inhibition; Q9GZV3; CHT-expressing cells, membrane potential dye, choline response; active compounds read low; B-score at 10 µM; actives 0.86% (n = 310,000);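 active = B-score over 3 SD under the library average, and starting fluorescence ratio not unusually high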;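 also: choline stimulus applied at its EC90 after an EC20 pre-addition; B-score computed on integrated fluorescence ratio after choline addition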
# CHT PAM: human CHT allosteric activation | B-score at 10 µM | Q9GZV3 | actives 0.49% (n = 310,000) | CHT-expressing cells, membrane potential dye, choline EC20; active compounds read high; LV-AA mutant CHT in HEK293 cells;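 active = initial fluorescence not abnormally high and integrated response B-score, plate-corrected, over 3 SD above library mean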
# KCC2 sec1: confirmation of human KCC2 transport modulators; HEK293-KCC2, thallium flux, FluoZin2 fluorescence; active compounds read high; shares compounds with KCC2 mod; actives 15% (n = 3,700); normalised thallium flux (F/F0 slope) at 10 µM; AID 1713;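 active = thallium flux slope above the same plate's solvent-only control mean plus 3 SD; inconclusive = the two replicate wells disagree; inactive = no significant difference from solvent-only control wells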
# KCC2 bumet counter: bumetanide-insensitive thallium flux in KCC2 cells with ouabain, counter-screen. shares compounds with KCC2 mod. HEK293-KCC2 + bumetanide/ouabain, thallium flux FluoZin2; active compounds read high. normalized thallium flux at 10 µM. actives 49% (n = 3,700). AID 1714;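 active = thallium entry rate above the same plate's blocked-transporter control wells by more than 3 SD; inconclusive = the two repeat wells disagree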;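 also: raw slope of fluorescence over initial fluorescence between 10 and 20 s after thallium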
# KCC2 sec2: KCC2 (human) modulation, second secondary assay; HEK293-KCC2, thallium flux FluoZin2 fluorescence; actives lie on both sides; F/F0 rise rate, 10–20 s post-thallium; normalized thallium flux at 10 µM; shares compounds with KCC2 mod; actives 23% (n = 3,700);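 active = thallium flux slope more than 3 SD above or below the plate's solvent-only control mean, mostly below; inconclusive = the two repeat wells disagreed; inactive = no significant shift from solvent-only controls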;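 also: raw slope with 0.1% DMSO as baseline and bumetanide as block control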
# HEK293 Tl flux: acts in parental HEK cells, KCC2 counter-screen. thallium flux rate (normalised fluorescence) at 10 µM. AID 1716. actives 46% (n = 3,700). HEK293 parental cells, thallium flux FluoZin2, ouabain; baseline-ratio fluorescence slope, 10–20 s after thallium. shares compounds with KCC2 mod;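 active = thallium flux rate significantly above the same plate's solvent-only control wells, beyond their mean plus 3 SD; inconclusive = the two replicate wells gave conflicting results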
# KCC2 ouabain: modulates human KCC2 on retest with ouabain | shares compounds with KCC2 mod | HEK293-KCC2, thallium flux FluoZin2 fluorescence; bidirectional: low = inhibitor, high = activator | AID 1717 | actives 48% (n = 3,700) | raw Tl+ flux slope (below DMSO = inhibition, above = activation) at 10 µM;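 active = thallium flux slope beyond 3 SD from same-plate DMSO control mean in most replicates, usually higher, sometimes lower; inconclusive = repeat tests gave conflicting results; inactive = no significant difference from controls in most replicates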;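 also: slope of initial-normalized fluorescence between seconds 10 and 20 after thallium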
# HEK293 Tl flux2: acts in parental HEK cells, second KCC2 counter-screen. AID 1718. thallium flux slope at 10 µM. shares compounds with KCC2 mod. actives 33% (n = 3,700). HEK293 parental, thallium flux FluoZin-2 fluorescence slope;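 active = thallium flux slope above the same plate's solvent-control mean plus 3 SD in both duplicate wells; inconclusive = duplicate wells that disagreed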;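 also: run without ouabain in cells lacking the KCC2 cotransporter; slope of fluorescence scaled to its starting value between 10 and 20 s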
# CHT activ conf: human CHT activation, confirmatory screen. actives 91% (n = 2,500). activation, % at 10 µM. AID 504833. CHT-expressing cells, membrane potential dye fluorescence (FDSS); % of choline EC20–EC90 response window; HEK293 expressing CHT LV-AA mutant; choline added at its EC20. shares compounds with CHT PAM;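 active = primary screen active, with duplicate mean activation above negative control mean plus 3 SD, cut at about 11% in these data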
# HEK293 MP dye: CHT activator counter-screen hit in parental HEK293 cells | membrane potential dye fluorescence (FDSS); measured after EC20 choline addition | shares compounds with CHT PAM | actives 62% (n = 2,500) | ratio readout change at 10 µM, hits read low;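 active = duplicate-averaged ratio beyond 3 SD from buffer wells, up or down, though filed actives are nearly all decreases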
# The depositor's hits bear a star; i = inactive; ? = inconclusive; . = no result given.
SMILES,Rad51 HR inh,KCC2 mod,CHT inh,CHT PAM,KCC2 sec1,KCC2 bumet counter,KCC2 sec2,HEK293 Tl flux,KCC2 ouabain,HEK293 Tl flux2,CHT activ conf,HEK293 MP dye
COCCn1c(N2CCN(c3ccc(OC)cc3)CC2)nc2c1c(=O)n(C)c(=O)n2C,-7,.,i,i,0.0088,0.0056,0.031,0.0078,0.018,0.011,.,.
CC1=C(C(=O)OCC(Br)(Br)Br)C(c2ccc(Br)cc2)NC(=O)N1CCCC(=O)O (stereo unspecified),8,-2.3,.,.,.,.,.,.,.,.,.,.
Cc1nc(SCC(O)CCl)c([N+](=O)[O-])[nH]1 (stereo unspecified),-8,0.0096,i,i,.,.,.,.,.,.,.,.
CCC(C)(C)n1nnnc1C(c1cccnc1)N1CCN(c2cccc(C(F)(F)F)c2)CC1 (stereo unspecified),1,-3.2*,i,i,0.0068,0.0039*,0.031,?,0.018,0.01,12*,i
CCCCn1c(N2CCC(Cc3ccccc3)CC2)nc2c1c(=O)[nH]c(=O)n2C,-11,-4.9*,i,i,0.0073,0.0052,0.035,?,?,0.011,19*,i
Cc1nc(NC(C)c2ccccc2)c2c3c(sc2n1)CCC3 (stereo unspecified),0,-6.3*,i,i,0.0061,0.0042,0.03,0.0071,0.019,0.01,18*,i
O=C(CNC(=O)c1ccccc1F)NC1=NCCS1,.,.,i,i,.,.,.,.,.,.,.,.
CC(CCc1ccccc1)NC(=O)/C=C/c1ccc(Cl)cc1 (stereo unspecified),5,-8.1*,i,i,0.0073,0.0056,0.027,0.0065,0.018,0.0093,6,i
CC1CCN(S(=O)(=O)c2cccc(C(=O)N3CCN(c4ccc(F)cc4)CC3)c2)CC1,.,.,i,i,.,.,.,.,.,.,.,.
CC1CCN(C(=O)C2CCCN(c3ncnc4c3nc3n4CCCCC3)C2)CC1 (stereo unspecified),.,.,i,i,.,.,.,.,.,.,.,.
C=CCN1C(c2ccc(OCC)cc2)=CS/C1=C(\C#N)c1nnc2n1CCCCC2,3,-5.8*,i,9.2*,0.013,0.0041,0.02*,0.0061*,0.011*,0.0083,26*,i
Cc1ccc2c(c1)N(CC(=O)NCCCN1CC(C)CC(C)C1)C(=O)c1cccnc1O2 (stereo unspecified),.,.,i,i,.,.,.,.,.,.,.,.
Cc1ccc(OCc2nc(C#N)c(NCc3ccc4c(c3)OCO4)o2)cc1,-9,-4.9,i,7.5*,0.0052,?,?,?,0.012*,0.0088,30*,i
